Consider one molecule from ChEMBL document CHEMBL1817551, “Design of small molecule inhibitors of acetyl-CoA carboxylase 1 and 2 showing reduction of hepatic malonyl-CoA levels in vivo in obese Zucker rats” (Bioorg Med Chem, 2011).

Data set [1] in a line: Solubility of the compound after 16 hrs by LC-UV/MS analysis. In kind it is physicochemical.
A further data set addresses CYP3A4 (Homo sapiens, UniProt P08684). Nature of the data set: Inhibition of CYP3A4 at 13 uM. Format: ADME.
The target of data set [2] is Voltage-gated inwardly rectifying potassium channel KCNH2 (Homo sapiens, UniProt Q12809).
Voltage-gated inwardly rectifying potassium channel KCNH2, sequence (Q12809 whole entry): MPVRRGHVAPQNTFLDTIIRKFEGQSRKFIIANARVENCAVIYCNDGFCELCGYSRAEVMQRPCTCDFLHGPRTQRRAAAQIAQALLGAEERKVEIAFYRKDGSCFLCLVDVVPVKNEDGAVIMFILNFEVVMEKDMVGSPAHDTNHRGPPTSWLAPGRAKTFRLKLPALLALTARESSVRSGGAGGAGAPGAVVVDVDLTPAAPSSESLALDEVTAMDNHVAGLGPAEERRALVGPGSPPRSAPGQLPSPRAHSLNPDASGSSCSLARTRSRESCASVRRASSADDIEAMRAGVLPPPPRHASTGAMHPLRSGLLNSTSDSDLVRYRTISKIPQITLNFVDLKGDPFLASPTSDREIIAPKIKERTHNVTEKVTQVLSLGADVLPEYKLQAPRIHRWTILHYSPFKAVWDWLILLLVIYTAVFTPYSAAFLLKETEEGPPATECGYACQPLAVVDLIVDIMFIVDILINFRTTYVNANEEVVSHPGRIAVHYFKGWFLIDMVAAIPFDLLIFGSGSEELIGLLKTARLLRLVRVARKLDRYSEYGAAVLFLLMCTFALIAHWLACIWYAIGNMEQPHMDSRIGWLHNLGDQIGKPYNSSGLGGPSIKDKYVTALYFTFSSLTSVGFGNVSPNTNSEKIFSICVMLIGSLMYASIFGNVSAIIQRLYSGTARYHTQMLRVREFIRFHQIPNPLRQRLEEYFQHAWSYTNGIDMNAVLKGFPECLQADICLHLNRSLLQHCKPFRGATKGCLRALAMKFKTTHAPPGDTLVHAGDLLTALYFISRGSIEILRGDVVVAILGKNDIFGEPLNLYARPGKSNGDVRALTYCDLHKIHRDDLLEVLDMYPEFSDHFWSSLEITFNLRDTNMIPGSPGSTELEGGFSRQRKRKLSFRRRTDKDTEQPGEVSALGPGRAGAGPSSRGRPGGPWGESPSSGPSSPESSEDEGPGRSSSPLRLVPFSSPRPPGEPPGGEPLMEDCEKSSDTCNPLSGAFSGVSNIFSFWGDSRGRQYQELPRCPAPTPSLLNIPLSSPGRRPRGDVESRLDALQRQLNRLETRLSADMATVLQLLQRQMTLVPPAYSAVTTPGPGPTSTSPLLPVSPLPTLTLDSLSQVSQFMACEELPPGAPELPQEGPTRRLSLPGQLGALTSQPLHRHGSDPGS
A further data set addresses Acetyl-CoA carboxylase 2 (Homo sapiens, UniProt O00763). The data set can be described thus: Inhibition of human recombinant his-tagged ACC2 expressed in baculovirus/Sf9 cell assessed as inorganic phosphate formation […] measured after 1.5 hrs by Malachite green reagent method.
The nature of data set [3]: Volume of distribution in C57BL/6 mouse at 20 umol/kg, iv and 20 umol/kg, po. To be noted: in vivo. Format: ADME, organism-based.
For a further data set, the target named is CYP2C9 (Homo sapiens, UniProt P11712). Nature of the data set: Inhibition of CYP2C9 at 13 uM. In kind it is ADME.
CYP2C9, sequence (P11712 whole entry): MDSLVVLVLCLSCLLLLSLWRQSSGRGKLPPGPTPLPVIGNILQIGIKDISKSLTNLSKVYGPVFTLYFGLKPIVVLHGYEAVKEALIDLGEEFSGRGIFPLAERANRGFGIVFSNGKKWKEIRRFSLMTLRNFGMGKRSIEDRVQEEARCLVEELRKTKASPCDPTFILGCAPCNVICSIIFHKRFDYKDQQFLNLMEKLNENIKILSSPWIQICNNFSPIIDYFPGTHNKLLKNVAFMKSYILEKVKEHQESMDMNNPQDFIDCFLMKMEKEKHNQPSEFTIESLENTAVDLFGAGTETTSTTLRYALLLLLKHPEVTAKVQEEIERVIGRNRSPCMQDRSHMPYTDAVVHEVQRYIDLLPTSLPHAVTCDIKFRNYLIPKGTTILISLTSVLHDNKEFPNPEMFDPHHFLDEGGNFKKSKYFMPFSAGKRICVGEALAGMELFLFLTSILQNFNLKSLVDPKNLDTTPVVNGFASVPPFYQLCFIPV
Data set [4] concerns Rattus norvegicus. The data set can be described thus: Ratio of […] to fraction unbound in Sprague-Dawley rat at 3 to 5 umol/kg, iv. To be noted: in vivo. Format: ADME, organism-based.
A short description of data set [5]: Clearance in Sprague-Dawley rat at 3 to 5 umol/kg, iv. To be noted: in vivo. Format: ADME, organism-based.
Data set [6] addresses Acetyl-CoA carboxylase 1 (Homo sapiens, UniProt Q13085). The data set can be described thus: Inhibition of human recombinant his-tagged ACC1 expressed in baculovirus/Sf9 cell assessed as inorganic phosphate formation […] measured after 1.5 hrs by Malachite green reagent method.
The target in data set [7] is Acetyl-CoA carboxylase 1 (Rattus norvegicus, UniProt P11497). Nature of the data set: Inhibition of rat ACC1 assessed as inorganic phosphate generation preincubated for 5 mins measured after 1.5 hrs using Malachite green reagent method.
In the next data set the target is CYP2C19 (Homo sapiens, UniProt P33261). Nature of the data set: Inhibition of CYP2C19 at 13 uM. In kind it is ADME.
CYP2C19, sequence (P33261 whole entry): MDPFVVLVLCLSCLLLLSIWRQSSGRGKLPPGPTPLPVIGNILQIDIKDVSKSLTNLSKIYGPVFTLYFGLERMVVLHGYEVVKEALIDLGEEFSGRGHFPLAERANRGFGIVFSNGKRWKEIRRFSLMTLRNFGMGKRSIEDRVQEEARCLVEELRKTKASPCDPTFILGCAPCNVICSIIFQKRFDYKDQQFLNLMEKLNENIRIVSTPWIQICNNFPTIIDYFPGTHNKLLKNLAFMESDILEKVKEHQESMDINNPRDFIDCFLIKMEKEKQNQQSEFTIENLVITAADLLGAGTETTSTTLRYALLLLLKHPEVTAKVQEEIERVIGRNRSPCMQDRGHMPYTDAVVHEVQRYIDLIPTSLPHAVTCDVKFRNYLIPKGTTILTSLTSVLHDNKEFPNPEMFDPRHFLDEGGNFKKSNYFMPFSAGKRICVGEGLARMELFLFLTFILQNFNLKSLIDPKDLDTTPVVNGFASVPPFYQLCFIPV
Data set [8] relates to Rattus norvegicus. Nature of the data set: Antiobesity activity in obese Zucker rat assessed as reduction in hepatic malonyl-coA level, iv administered 2 hrs. In kind it is functional. Further details: scale not given: the % may be the effect or the level left. Summed up:
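Obese Zucker rats were anaesthetized with Inactin (180 mg/kg ip), tracheotomized and fitted with carotid and jugular catheters. After 1.5 h post-surgery stabilization at 37.5 °C, compound or vehicle was infused iv; lean vehicle controls were included. Hepatic malonyl-CoA was measured by ion-pair HPLC–negative ESI MS/MS against a ¹³C₃ internal standard and related to plasma free exposure (fu×Cp/rat ACC2 IC50).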

Data set [9] is described as follows: Intrinsic clearance in human liver microsome at 1 uM after 30 mins by LC-UV/MS analysis. The note with it: liver microsomes. In kind it is ADME.
The nature of data set [10]: Clearance in C57BL/6 mouse at 20 umol/kg, iv and 20 umol/kg, po. Format: ADME, organism-based. The note with it: in vivo.
Data set [11] can be described thus: Lipophilicity, log D of the compound. Format: physicochemical. The note with it: octanol/water.
Data set [12] concerns the target Acetyl-Coenzyme A carboxylase 2 (Rattus norvegicus, UniProt Q1HEC0). Nature of the data set: Inhibition of ACC2 […] preincubated for 15 mins measured after 1.5 hrs using Malachite green reagent method.
Data set [13] can be described thus: Fraction unbound in human plasma at 10 uM after 18 hrs by equilibrium dialysis method. Format: ADME, cell-free. For orientation: In equilibrium dialysis only unbound substance equilibrates across the membrane.
For the next data set, the target named is T1, CYP1A2 (Homo sapiens, UniProt P05177).
T1 sequence (P05177 whole entry): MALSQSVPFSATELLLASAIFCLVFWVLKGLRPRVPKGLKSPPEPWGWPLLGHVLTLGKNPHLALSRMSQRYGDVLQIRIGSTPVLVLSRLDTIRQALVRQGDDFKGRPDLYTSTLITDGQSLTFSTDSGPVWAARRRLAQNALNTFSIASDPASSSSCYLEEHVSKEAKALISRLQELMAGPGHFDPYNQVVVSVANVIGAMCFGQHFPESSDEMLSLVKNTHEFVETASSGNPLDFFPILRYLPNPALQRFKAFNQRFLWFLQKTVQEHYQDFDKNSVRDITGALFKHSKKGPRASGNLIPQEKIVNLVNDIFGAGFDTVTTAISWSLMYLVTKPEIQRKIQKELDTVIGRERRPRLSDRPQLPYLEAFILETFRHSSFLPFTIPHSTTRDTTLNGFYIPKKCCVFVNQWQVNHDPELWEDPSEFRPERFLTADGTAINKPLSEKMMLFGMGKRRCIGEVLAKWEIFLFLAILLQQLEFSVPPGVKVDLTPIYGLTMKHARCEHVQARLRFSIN
Nature of the data set: Inhibition of CYP1A2 at 13 uM. In kind it is ADME.

The target of the next data set is CYP2D6 (Homo sapiens, UniProt P10635). Nature of the data set: Inhibition of CYP2D6 at 13 uM. Format: ADME.
CYP2D6, sequence (P10635 whole entry): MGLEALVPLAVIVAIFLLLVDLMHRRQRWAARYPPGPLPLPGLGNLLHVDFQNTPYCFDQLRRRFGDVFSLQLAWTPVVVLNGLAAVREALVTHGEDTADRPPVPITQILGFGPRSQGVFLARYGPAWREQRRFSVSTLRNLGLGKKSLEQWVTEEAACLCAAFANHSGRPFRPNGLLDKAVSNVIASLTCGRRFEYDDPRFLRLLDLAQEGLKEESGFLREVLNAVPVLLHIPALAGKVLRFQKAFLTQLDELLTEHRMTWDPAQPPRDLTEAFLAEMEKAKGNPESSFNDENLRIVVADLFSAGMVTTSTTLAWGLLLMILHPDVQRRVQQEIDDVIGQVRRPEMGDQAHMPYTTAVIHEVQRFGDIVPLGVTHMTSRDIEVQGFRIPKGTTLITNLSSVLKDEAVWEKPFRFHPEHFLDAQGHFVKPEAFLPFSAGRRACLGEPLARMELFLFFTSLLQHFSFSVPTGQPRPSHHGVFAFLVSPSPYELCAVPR
Data set [14] can be described thus: Oral bioavailability in C57BL/6 mouse at 20 umol/kg. Format: ADME, organism-based. To be noted: in vivo.
The species entered for a further data set is Homo sapiens. The data set can be described thus: Ratio IC50 for human ACC2 to IC50 for human ACC1.
Data set [15] can be described thus: Half life in C57BL/6 mouse at 20 umol/kg, po. Format: ADME, organism-based. To be noted: in vivo.

Molecules are shown by their SMILES. pIC50: −log10 of the molar value. Values after ≈ are worked out from the molar mass of the structure shown. Some results are limits rather than exact numbers.

Acetyl-CoA carboxylase 2, sequence (O00763 whole entry): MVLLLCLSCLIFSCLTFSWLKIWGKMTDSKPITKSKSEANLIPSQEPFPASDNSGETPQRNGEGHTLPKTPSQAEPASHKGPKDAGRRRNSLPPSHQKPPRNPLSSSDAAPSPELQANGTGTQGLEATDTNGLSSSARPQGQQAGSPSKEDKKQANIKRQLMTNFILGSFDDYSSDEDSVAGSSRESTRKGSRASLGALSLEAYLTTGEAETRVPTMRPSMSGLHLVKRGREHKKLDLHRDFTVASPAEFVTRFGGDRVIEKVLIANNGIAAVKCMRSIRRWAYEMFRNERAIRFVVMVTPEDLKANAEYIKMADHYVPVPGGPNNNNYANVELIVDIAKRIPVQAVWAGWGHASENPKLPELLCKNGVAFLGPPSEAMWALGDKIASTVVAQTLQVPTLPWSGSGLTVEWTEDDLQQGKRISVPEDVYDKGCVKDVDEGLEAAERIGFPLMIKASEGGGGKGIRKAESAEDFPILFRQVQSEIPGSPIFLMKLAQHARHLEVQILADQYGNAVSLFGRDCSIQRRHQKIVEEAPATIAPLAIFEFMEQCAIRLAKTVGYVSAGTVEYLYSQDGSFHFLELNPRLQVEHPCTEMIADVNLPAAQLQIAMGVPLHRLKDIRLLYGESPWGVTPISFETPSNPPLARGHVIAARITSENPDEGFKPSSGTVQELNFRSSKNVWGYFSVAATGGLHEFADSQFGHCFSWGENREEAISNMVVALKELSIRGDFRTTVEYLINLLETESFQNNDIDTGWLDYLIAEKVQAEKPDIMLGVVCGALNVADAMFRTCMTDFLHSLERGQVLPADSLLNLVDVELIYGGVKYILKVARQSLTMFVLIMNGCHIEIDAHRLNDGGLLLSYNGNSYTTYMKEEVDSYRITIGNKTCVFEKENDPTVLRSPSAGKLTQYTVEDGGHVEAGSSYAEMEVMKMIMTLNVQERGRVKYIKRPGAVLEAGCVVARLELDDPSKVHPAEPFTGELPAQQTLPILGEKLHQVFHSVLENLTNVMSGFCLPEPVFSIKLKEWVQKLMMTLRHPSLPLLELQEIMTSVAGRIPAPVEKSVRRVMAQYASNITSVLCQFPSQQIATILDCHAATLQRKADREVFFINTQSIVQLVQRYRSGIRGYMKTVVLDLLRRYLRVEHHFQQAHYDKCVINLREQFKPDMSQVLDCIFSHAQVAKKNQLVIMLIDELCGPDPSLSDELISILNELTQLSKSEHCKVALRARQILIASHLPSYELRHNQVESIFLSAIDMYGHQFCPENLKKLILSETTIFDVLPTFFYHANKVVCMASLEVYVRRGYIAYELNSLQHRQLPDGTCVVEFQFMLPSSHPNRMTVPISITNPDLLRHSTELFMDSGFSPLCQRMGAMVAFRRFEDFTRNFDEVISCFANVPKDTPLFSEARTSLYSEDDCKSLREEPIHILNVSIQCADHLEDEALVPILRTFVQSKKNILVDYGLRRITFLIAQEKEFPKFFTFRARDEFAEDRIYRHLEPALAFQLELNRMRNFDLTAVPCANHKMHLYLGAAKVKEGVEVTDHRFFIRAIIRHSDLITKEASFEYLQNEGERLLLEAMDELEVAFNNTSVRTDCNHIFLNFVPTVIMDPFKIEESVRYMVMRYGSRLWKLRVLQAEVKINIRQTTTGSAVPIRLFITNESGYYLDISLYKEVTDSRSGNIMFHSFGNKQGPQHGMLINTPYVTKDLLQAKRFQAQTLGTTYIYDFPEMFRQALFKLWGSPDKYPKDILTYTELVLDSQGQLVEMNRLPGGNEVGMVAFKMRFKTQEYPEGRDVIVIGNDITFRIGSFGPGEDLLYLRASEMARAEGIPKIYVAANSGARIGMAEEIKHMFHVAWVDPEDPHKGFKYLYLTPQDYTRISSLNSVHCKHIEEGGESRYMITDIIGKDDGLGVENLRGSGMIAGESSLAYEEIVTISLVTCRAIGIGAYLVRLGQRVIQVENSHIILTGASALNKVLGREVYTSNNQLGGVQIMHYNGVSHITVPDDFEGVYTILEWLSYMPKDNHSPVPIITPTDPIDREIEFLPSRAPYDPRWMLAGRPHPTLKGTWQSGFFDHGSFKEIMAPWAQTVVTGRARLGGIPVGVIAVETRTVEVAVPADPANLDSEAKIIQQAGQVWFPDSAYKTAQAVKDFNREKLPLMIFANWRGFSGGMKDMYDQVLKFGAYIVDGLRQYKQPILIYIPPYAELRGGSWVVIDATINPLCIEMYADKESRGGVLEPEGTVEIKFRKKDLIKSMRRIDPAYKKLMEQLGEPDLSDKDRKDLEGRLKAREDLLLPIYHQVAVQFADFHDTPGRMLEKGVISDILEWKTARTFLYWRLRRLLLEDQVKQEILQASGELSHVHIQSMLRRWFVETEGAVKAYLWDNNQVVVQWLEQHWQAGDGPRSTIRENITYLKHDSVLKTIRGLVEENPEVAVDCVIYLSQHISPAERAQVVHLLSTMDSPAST

Turning to `CN(C)CCC1CCN(c2cc(C(=O)NC[C@H]3CC[C@H](CNC(=O)OC(C)(C)C)CC3)c3ccccc3n2)CC1`, in data set [1], the solubility at 16 h is 79 µM (≈ 43.6 µg/mL). Further, the inhibition at 13 µM at CYP3A4, against CYP2C9, against CYP2C19, at CYP1A2 and on CYP2D6 was < 50% in each case. Moreover, the pIC50 in data set [2] was < 4.48; on Acetyl-CoA carboxylase 2 it was 6.96; on Acetyl-CoA carboxylase 1 [6], 5.92; at Acetyl-CoA carboxylase 1 [7] it was 6.34; in data set [12] it was 6.72. This molecule also returned a Vd in [3] of 6.7 L/kg. In addition, the Ratio with Rattus norvegicus [4] was 800. In addition, the clearance in [5] amounted to 32 mL/min/kg; in data set [10] it was 46 mL/min/kg. Further, the Activity in the data set on Rattus norvegicus [8] was 50%. In data set [9], this molecule yielded a microsomal CLint at 1 µM of 14 µL/min/mg. The pH-dependent lipophilicity (logD) in data set [11] amounted to 3.6. Moreover, the unbound share (fraction unbound) at 18 h, 10 µM in data set [13] was 0.034. The bioavailability in data set [14] worked out at 131%. The Ratio IC50 in the data set listed under Homo sapiens stood at 10. The same molecule showed a half-life in [15] of 4.5 h.

A word on the solubility: it is the dissolved amount per volume that the medium holds. For orientation: inhibition means how much of the control response was suppressed. The term pIC50 denotes the IC50 on a negative log10 scale, so that one unit is a factor of ten. The microsomal CLint is the rate of metabolic loss divided by the concentration. The term logD denotes the decadic logarithm of the distribution of all forms, ionised or not, between an organic phase and buffer at a given pH. One may read the fraction unbound as the share of the substance not bound to proteins or other matrix. Broadly, the half-life is the time in which the quantity being followed falls by half.
